Experimental data as given in ChEMBL document CHEMBL5724801, “EUbOPEN Chemogenomics Library - Multiplex” (2024).
“And” between values parts separate entries of the source, which are not always exact repeats. Equal entries are not always repeated.

The compounds below were run on HEK-293T (assay: Multiplex assay against HEK293T). Conditions: human, 12 h, 1 µM, compound concentration 1 uM.
Type: toxicity, cell-based
Method in brief: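 On a CQ1 microscope at 37°C and 5% CO2, live cells were imaged after compound addition. They had been stained at seeding with Hoechst33342, BioTracker Green Microtubule Cytoskeleton Dye, MitoTracker Red and Annexin V Alexa Fluor 680. CellPathfinder machine-learning gating assigned cells to Hoechst high-intensity objects or normal cells, normal cells to healthy, pyknosed or fragmented nuclei, and pyknosed cells to mitotic or apoptotic. Tubulin, mitochondrial-mass and membrane-permeability phenotypes are per cents of healthy-nucleus cells.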
For `CCn1cnc2c(-c3ccc(F)c(-c4ccc(S(=O)(=O)CC)cc4OC)c3)cnnc21` [DARIGABAT], the “Population Apoptotic (%)” value was 11.84% and 26.37%, the “Population Fragmented Nuclei (%)” value was 2.08% and 6.03% and the “Population Healthy Nuclei (%)” value was 45.14% and 15.52%. For the same compound, the “Population Hoechst High Intensity Objects (%)” value was 0.69% and 0%, the “Population Membrane Permeable-Phenotype (%)” value was 1.54% and 0% and the “Population Mitochondria Different-Phenotype (%)” value was 30.77% and 11.11%. For the same compound, the “Population Mitotic Cells (%)” value was 88.16% and 73.63%, the “Population Normal (%)” value was 99.31% and 100% and the “Population Pyknosed Nuclei (%)” value was 52.78% and 78.45%. For the same compound, the “Population Tubulin-Different-Phenotype (%)” value was 7.69% and 16.67% and the “Total Cell Count” value was 290 and 116. `COc1ccc(Cl)cc1[C@]1(F)C(=O)Nc2cc(C(F)(F)F)ccc21` [FLINDOKALNER] was tested, and the “Population Apoptotic (%)” value was 8.33% and 8.73%, the “Population Fragmented Nuclei (%)” value was 2.3% and 5.16% and the “Population Hoechst High Intensity Objects (%)” value was 0%. The “Population Membrane Permeable-Phenotype (%)” value was 0.56% and 0%, the “Population Mitochondria Different-Phenotype (%)” value was 45.76% and 33.33% and the “Population Mitotic Cells (%)” value was 91.67% and 91.27%. For the same compound, the “Population Normal (%)” value was 100%, the “Population Pyknosed Nuclei (%)” value was 39.47% and 81.29% and the “Total Cell Count” value was 304 and 155.

Same assay, conditions: human, 12 h, 10 µM, compound concentration 10 uM
For `CCn1cnc2c(-c3ccc(F)c(-c4ccc(S(=O)(=O)CC)cc4OC)c3)cnnc21` [DARIGABAT], the “Population Apoptotic (%)” value was 21.29% and 10%, the “Population Fragmented Nuclei (%)” value was 1.32% and 0.75% and the “Population Hoechst High Intensity Objects (%)” value was 0.44% and 0%. For the same compound, the “Population Membrane Permeable-Phenotype (%)” value was 0%, the “Population Mitochondria Different-Phenotype (%)” value was 28.57% and 46.15% and the “Population Mitotic Cells (%)” value was 78.71% and 90%. For the same compound, the “Population Normal (%)” value was 99.56% and 100%, the “Population Pyknosed Nuclei (%)” value was 67.98% and 89.55% and the “Population Tubulin-Different-Phenotype (%)” value was 40% and 69.23%. The “Total Cell Count” value was 229 and 134. `COc1ccc(Cl)cc1[C@]1(F)C(=O)Nc2cc(C(F)(F)F)ccc21` [FLINDOKALNER] was tested, and the “Population Apoptotic (%)” value was 11.41% and 18.18%, the “Population Fragmented Nuclei (%)” value was 2.47% and 3.73% and the “Population Hoechst High Intensity Objects (%)” value was 0.54% and 0%. The “Population Membrane Permeable-Phenotype (%)” value was 0.48% and 0%, the “Population Mitochondria Different-Phenotype (%)” value was 38.16% and 26.32% and the “Population Mitotic Cells (%)” value was 88.59% and 81.82%. The “Population Normal (%)” value was 99.46% and 100%, the “Population Pyknosed Nuclei (%)” value was 40.82% and 82.09% and the “Total Cell Count” value was 367 and 134.

Same assay, conditions: human, 24 h, 1 µM, compound concentration 1 uM
With `CCn1cnc2c(-c3ccc(F)c(-c4ccc(S(=O)(=O)CC)cc4OC)c3)cnnc21` [DARIGABAT] the “Population Apoptotic (%)” value was 18.67% and 32.22%, the “Population Fragmented Nuclei (%)” value was 2.2% and 5.36% and the “Population Hoechst High Intensity Objects (%)” value was 0.22% and 1.75%. For the same compound, the “Population Membrane Permeable-Phenotype (%)” value was 1.8% and 0%, the “Population Mitochondria Different-Phenotype (%)” value was 24.46% and 31.25% and the “Population Mitotic Cells (%)” value was 81.33% and 67.78%. The “Population Normal (%)” value was 99.78% and 98.25%, the “Population Pyknosed Nuclei (%)” value was 36.56% and 80.36% and the “Population Tubulin-Different-Phenotype (%)” value was 17.63% and 6.25%. In the case of `COc1ccc(Cl)cc1[C@]1(F)C(=O)Nc2cc(C(F)(F)F)ccc21` [FLINDOKALNER], the “Population Apoptotic (%)” value is reported as 16.18% and 15.32%, the “Population Fragmented Nuclei (%)” value is reported as 1.01% and 6.17% and the “Population Hoechst High Intensity Objects (%)” value is reported as 0%. For the same compound, the “Population Membrane Permeable-Phenotype (%)” value was 3.37% and 0%, the “Population Mitochondria Different-Phenotype (%)” value was 17.98% and 10.71% and the “Population Mitotic Cells (%)” value was 83.82% and 84.68%. The “Population Normal (%)” value was 100%, the “Population Pyknosed Nuclei (%)” value was 27.36% and 76.54% and the “Population Tubulin-Different-Phenotype (%)” value was 11.8% and 10.71%.

Same assay, conditions: human, 24 h, 10 µM, compound concentration 10 uM
In the case of `CCn1cnc2c(-c3ccc(F)c(-c4ccc(S(=O)(=O)CC)cc4OC)c3)cnnc21` [DARIGABAT], the “Population Apoptotic (%)” value is reported as 40.69% and 29.17%, the “Population Fragmented Nuclei (%)” value is reported as 0.43% and 1.46% and the “Population Hoechst High Intensity Objects (%)” value is reported as 0.86% and 0%. For the same compound, the “Population Membrane Permeable-Phenotype (%)” value was 0% and 6.67%, the “Population Mitochondria Different-Phenotype (%)” value was 61.9% and 46.67% and the “Population Mitotic Cells (%)” value was 59.31% and 70.83%. For the same compound, the “Population Normal (%)” value was 99.14% and 100%, the “Population Pyknosed Nuclei (%)” value was 63.04% and 87.59% and the “Total Cell Count” value was 232 and 137. With `COc1ccc(Cl)cc1[C@]1(F)C(=O)Nc2cc(C(F)(F)F)ccc21` [FLINDOKALNER] the “Population Apoptotic (%)” value was 13.79% and 23.64%, the “Population Fragmented Nuclei (%)” value was 2.57% and 5.62% and the “Population Healthy Nuclei (%)” value was 68.77% and 25.62%. The “Population Hoechst High Intensity Objects (%)” value was 0.2% and 0%, the “Population Membrane Permeable-Phenotype (%)” value was 0.86% and 0% and the “Population Mitochondria Different-Phenotype (%)” value was 23.28% and 12.2%. The “Population Mitotic Cells (%)” value was 86.21% and 76.36%, the “Population Normal (%)” value was 99.8% and 100% and the “Population Pyknosed Nuclei (%)” value was 28.66% and 68.75%.

Same assay, conditions: human, 48 h, 1 µM, compound concentration 1 uM
With `CCn1cnc2c(-c3ccc(F)c(-c4ccc(S(=O)(=O)CC)cc4OC)c3)cnnc21` [DARIGABAT] the “Population Apoptotic (%)” value was 12.68% and 27.16%, the “Population Fragmented Nuclei (%)” value was 3.42% and 2.05% and the “Population Healthy Nuclei (%)” value was 77.19% and 42.47%. The “Population Hoechst High Intensity Objects (%)” value was 0%, the “Population Membrane Permeable-Phenotype (%)” value was 3.54% and 1.61% and the “Population Mitochondria Different-Phenotype (%)” value was 36.28% and 61.29%. The “Population Mitotic Cells (%)” value was 87.32% and 72.84%, the “Population Normal (%)” value was 100% and the “Population Pyknosed Nuclei (%)” value was 19.4% and 55.48%. For `COc1ccc(Cl)cc1[C@]1(F)C(=O)Nc2cc(C(F)(F)F)ccc21` [FLINDOKALNER], the “Population Fragmented Nuclei (%)” value was 2.21% and 2.93%, the “Population Healthy Nuclei (%)” value was 85.07% and 54.63% and the “Population Hoechst High Intensity Objects (%)” value was 0%. The “Population Membrane Permeable-Phenotype (%)” value was 4.29% and 2.68%, the “Population Mitochondria Different-Phenotype (%)” value was 14.16% and 20.54% and the “Population Mitotic Cells (%)” value was 96% and 72.41%. For the same compound, the “Population Normal (%)” value was 100%.

Same assay, conditions: human, 48 h, 10 µM, compound concentration 10 uM
`CCn1cnc2c(-c3ccc(F)c(-c4ccc(S(=O)(=O)CC)cc4OC)c3)cnnc21` [DARIGABAT] was tested, and the “Population Apoptotic (%)” value was 55.34% and 39.62%, the “Population Fragmented Nuclei (%)” value was 1.71% and 3.1% and the “Population Hoechst High Intensity Objects (%)” value was 0.34% and 0%. For the same compound, the “Population Membrane Permeable-Phenotype (%)” value was 1.08% and 0%, the “Population Mitochondria Different-Phenotype (%)” value was 92.97% and 73.68% and the “Population Mitotic Cells (%)” value was 44.66% and 60.38%. For the same compound, the “Population Normal (%)” value was 99.66% and 100%, the “Population Pyknosed Nuclei (%)” value was 35.15% and 82.17% and the “Total Cell Count” value was 294 and 129. With `COc1ccc(Cl)cc1[C@]1(F)C(=O)Nc2cc(C(F)(F)F)ccc21` [FLINDOKALNER] the “Population Apoptotic (%)” value was 9.02% and 19.67%, the “Population Fragmented Nuclei (%)” value was 2.19% and 4.66% and the “Population Healthy Nuclei (%)” value was 86.19% and 63.73%. For the same compound, the “Population Hoechst High Intensity Objects (%)” value was 0% and 0.52%, the “Population Membrane Permeable-Phenotype (%)” value was 7.07% and 1.63% and the “Population Mitochondria Different-Phenotype (%)” value was 21.1% and 21.95%. The “Population Mitotic Cells (%)” value was 90.98% and 80.33%, the “Population Normal (%)” value was 100% and 99.48% and the “Population Pyknosed Nuclei (%)” value was 11.62% and 31.61%.
